# Only a selection was taken, and hits are over-represented in it overall.
# CHOP UPR activ: activators of apoptotic arm of unfolded protein response (CHOP). CHO-CHOP luciferase reporter, UPR activation, luminescence; percent of tunicamycin response over DMSO baseline. activation, % at 10 µM. 330,000 tested, 0.34% active. AID 449763;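 active means at 10 µM dose, activation of 40% or more, normalized to positive control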;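 further: 100% = tunicamycin at 10 µg/mL and 0% = DMSO alone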
#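 Assay system: CHO cells with stable CHOP pathway luciferase reporter; Buffer or medium: F12 plus 10% serum; Times: 16-18 h cell attachment, then 6 h compound exposure, 37 °C; Signal: luciferase luminescence; Read-out basis: percent activation relative to tunicamycin control; Control set: tunicamycin high control, DMSO low control.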
# FXN GAA850 act: activators of GAA850 frataxin (FXN) promoter; 360,000 tested, 0.56% active; HEK293 lucGAA850 FXN promoter luciferase reporter, 24 h; percent of 10 µM SAHA response; activation, % at 6 µM;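 active means activation above the average of all compounds screened plus 3 SD, cutoff fixed separately per campaign, cut at about 7.5% in these data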;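 further: 0% = DMSO wells and 100% = 10 µM SAHA wells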
# CHOP inh: blocks CHOP induction under ER stress; CHO-K1 CHOP-promoter luciferase, tunicamycin-induced, 15-18 h; inhibition, % at 10 µM; 220,000 tested, 3.8% active;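 active means compounds that reduced the stress-induced luciferase reporter signal by more than about 70% of percent inhibition, limit read from the data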;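 further: 0% = tunicamycin plus vehicle and 100% = wells without tunicamycin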
# XBP1 UPR activ: activators of adaptive arm of unfolded protein response (XBP1); 330,000 tested, 0.33% active; activation, % at 20 µM; CHO-XBP1 luciferase reporter, IRE1-XBP1 UPR activation, luminescence; percent of tunicamycin response, DMSO as zero; AID 463104;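 active means versus positive control, 20 µM dose yields 30% or more activation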;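 further: 100% = tunicamycin at 10 µg/mL and 0% = DMSO only wells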
#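 Material: CHO-XBP1 cells stably carrying IRE1-XBP1-driven luciferase reporter / Amount: 1000 cells per well / Compound: 20 µM, 1% DMSO / Times: 6 h treatment, 37 °C / Detection: luciferase luminescence / Measure: % activation of reporter signal versus tunicamycin and DMSO controls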
# GAA30 FXN cntr: activates GAA30 frataxin promoter, counter-screen for GAA850 activators. shares compounds with FXN GAA850 act. HEK293 lucGAA30 FXN promoter luciferase, 24 h; DMSO = 0%, 5 µM ipriflavone = 100%. activation, % at 6 µM. 1,900 tested, 66% active. AID 588350;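 active means mean activation above the mean of solvent-only control wells plus 3 SD, cut at about 22% in these data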;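 further: counterscreen of GAA850 promoter hits where activity marks nonselective or luminescence artifacts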
# FXN GAA850 conf: GAA850 FXN promoter activation confirmation | activation, % at 6 µM | HEK293 lucGAA850 FXN promoter luciferase reporter, 24 h; 100% = activation by SAHA | 1,900 tested, 86% active | AID 588351 | shares compounds with FXN GAA850 act;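 active means mean activation above a set limit taken from the primary screen, cut at about 8% in these data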;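 further: 0% = DMSO wells and 100% = 10 µM SAHA wells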
# Starred values were filed as active, the others as inactive; . = no result shown; ! = repeats disagree.
SMILES,CHOP UPR activ,FXN GAA850 act,CHOP inh,XBP1 UPR activ,GAA30 FXN cntr,FXN GAA850 conf
CCOC(=O)C1=C(COCCN)NC(C)=C(C(=O)OC)C1c1ccccc1Cl (configuration not stated),15,19*!,.,-2,-5,6
CCCc1cc(C(=O)Nc2cccc(C(C)=O)c2)no1,5,25*,21,2,76*,23*
COc1cc(/C=C/c2ccc3cccc(O)c3n2)cc(Br)c1OC,21,9.2*,.,120*,-46,-1
CCCCC(=O)NC(=S)Nc1cccc(Cl)c1N1CCCCC1,3,10*,-18,4,13,9.6*
C/C=C(/C)C(=O)OC1CC(C)(C)C[C@H]2C3=CC[C@@H]4[C@@]5(C)CCC(O[C@@H]6O[C@@H](C(=O)O)[C@@H](O)C(O[C@@H]7OC[C@H](O)[C@@H](O)[C@@H]7O[C@@H]7OC(CO)C(O)[C@@H](O)[C@@H]7O)C6O[C@@H]6OC(CO)C(O)C(O)C6O)[C@@](C)(CO)[C@@H]5CC[C@]4(C)[C@]3(C)CC(O)[C@@]12CO (some centres not stated),-2,0,.,-1,.,.
COc1ccc(-c2nn(-c3ccccc3)cc2/C=C/C(=O)OCC(=O)Nc2ccc(C#N)cc2)cc1,3,1,66,0,.,.
COc1ccc(/C=C2\N=C(c3ccccc3)N(c3ccc(C(=O)O)cc3)C2=O)cc1OC,1,9.3*,7,3,41*,23*
c1ccc(C2=NN(c3ccccc3)CC2)cc1,4,7.7*,-16,0,108*,30*
CC1=CC(=C2C(=O)c3ccccc3C2=O)C=C(C)N1C,4,8.2*,21,2,111*,34*
COc1ccccc1CC1(C)C(=O)Nc2ccc(S(=O)(=O)NC3CCCCC3)cc21 (configuration not stated),.,9.1*,.,.,1,3
Clc1ccc2c(N/N=C/c3cccnc3)ccnc2c1,0,6,-1,2,.,.
CC1(C(=O)NCc2ccc(Cl)cc2)CCN1C(=O)Cc1cccs1 (configuration not stated),.,1,.,.,.,.
CCNc1nc(N)nc(Oc2ccc(OCCOc3ccc(Cl)cc3Cl)nn2)n1,3,13*,7,5,16,8.6*
Cc1ccc(C)c(-c2ccc(=O)n(Cc3cccc(Br)c3)n2)c1,0,8.3*,.,8,11,6
CNc1cnc(-c2ccsc2)cn1,.,5,.,.,.,.
Cc1oc2c(c1C(=O)O)C(=O)c1ccccc1C2=O,3,0,-25,2,.,.
CC(=O)c1ccc(N2CCN(C(=O)CNC(=O)c3ccc(Br)o3)CC2)cc1,.,2,.,.,.,.
CC(C)c1c(C(=O)Nc2ccccc2)c(-c2ccccc2)c(-c2ccc(F)cc2)n1CC[C@@H](O)C[C@@H](O)CC(=O)O,.,-2,.,.,.,.
COc1ccc(C(C)=O)cc1CC1(C)C(=O)Nc2ccc(-c3ccccc3OC)cc21 (configuration not stated),.,15*,.,.,10,9.2*
CCN1C(=O)[C@H]2[C@H]3CN=C(SCc4ccc(Cl)cc4)N3[C@@](CC)(C(=O)OC)[C@H]2C1=O,2,11*,.,3,23*,9.2*
CC1(C)Cc2c(c(-c3ccco3)nc3sc4c(NCCCO)ncnc4c23)CO1,-2,7.7*,8,21,9,14*
CC(C)OP(=O)(c1ccc(N(C)C)cc1)C(O)c1ccc(C(C)C)cc1 (configuration not stated),-1,11*,.,-1,29*,13*
CC(C)CCOP(=O)(c1ccc(N(C)C)cc1)C(O)c1c(Cl)cccc1Cl (configuration not stated),-1,20*,.,-4,26*,14*
OC(c1cccc(Cl)c1)c1nc(/C=C/c2ccccc2)cs1 (configuration not stated),.,2,.,.,.,.
CN1C(=O)c2cccc(NCCCN3C(=O)c4ccccc4C3=O)c2C1=O,1,1,5,0,.,.
SMILES,CHOP UPR activ,FXN GAA850 act,CHOP inh,XBP1 UPR activ,GAA30 FXN cntr,FXN GAA850 conf
CCn1c(SCC(=O)NCCc2ccc(OC)c(OC)c2)nc2c([nH]c3ccccc32)c1=O,.,14*,.,.,26*,8.2*
CC(=O)N1CC2(CC(c3ccc(Cl)cc3Cl)=NO2)CN1c1cccc(Cl)c1 (configuration not stated),.,1,.,.,.,.
COC(=O)c1ccc(COC(=O)C2CCN(S(=O)(=O)c3c(C)cc(C)cc3C)CC2)o1,.,1,.,.,.,.
COc1cccc(Nc2nc(C(N)Cc3ccc(Cl)cc3)cs2)n1 (configuration not stated),.,-4,.,.,.,.
COc1ccccc1C(=O)N=c1sc2c(C)ccc(OC)c2n1C,3,9.5*,4,7,82*,32*
CCOC(=O)C1(C)CCCN(C(=O)c2ccc(OC)cc2OC)C1 (configuration not stated),.,0,.,.,.,.
O=[N+]([O-])c1ccc(Sc2ccncn2)c([N+](=O)[O-])c1,.,71*,.,.,-20,97*
Cc1ccc(Cn2nnc(C(=O)Nc3cccc(C)c3C)c2N)cc1,1,-3,8,10,.,.
COc1ccc(-c2nc(Cn3c(SCc4cccc(F)c4)nc4ccncc43)c(C)o2)cc1OC,2,12*,39,-2,19,4
OC(c1cc(F)cc(Cl)c1)c1ncc(-c2ccccc2Cl)[nH]1 (configuration not stated),.,-1,.,.,.,.
CS(=O)(=O)c1ccccc1-c1nc(-c2cc(C(F)(F)F)cc(C(F)(F)F)c2)no1,-1,1,44,0,.,.
NC(=O)[C@@H]1CCCN1C(=O)c1ccc2oc(CCc3ccccc3)nc2c1,6,7.8*,.,1,74*,31*
CCCCN(C)c1c(C)nc2ccc(C(=O)N(CC)CCN(C)C)cn12,.,0,.,.,.,.
N#CCn1c(C2CCCCC2)nc2ccccc2c1=O,4,9.3*,-7,3,26*,14*
O=[N+]([O-])c1cc(Cl)c2cccnc2c1O,0,3,-6,2,.,.
Cc1ccc(OCCN2C(=O)C(=O)c3cc(C)ccc32)cc1,2,2,-30,18,.,.
CC[C@@]1(C(=O)OC)N[C@H](CN(C)C(=O)Nc2ccccc2)[C@@H]2C(=O)N(Cc3ccccc3)C(=O)[C@@H]21,0,12*,.,-2,16,7
C[C@@H]1CN([C@H](C)CO)S(=O)(=O)c2ccc(C#Cc3cccc(F)c3)cc2O[C@@H]1CN(C)C(=O)CN1CCOCC1,.,-1,.,.,.,.
Cc1ccc2oc(-c3ccc(C)c(NC(=S)NC(=O)c4cccs4)c3)nc2c1,5,8.6*,5,1,96*,19*
COc1cccc(NC(=O)C2(C)CCN2C(=O)CC2CCCC2)c1 (configuration not stated),.,1,.,.,.,.
Cc1sc(N=Nc2ccc(N(C)C)cc2)[n+]([O-])c1C,.,-3,.,.,.,.
O=C(Cc1ccccc1Cl)Nc1cccc(S(=O)(=O)N2CCCCCC2)c1,-1,2,.,-3,.,.
COc1ccc(-c2ccc(=O)n(Cc3c(F)cccc3Cl)n2)cc1,3,8.0*,.,-1,43*,22*
Cn1cc(CN2CCC(C(=O)NC(c3ccc(F)cc3)c3ccc4ccccc4n3)CC2)c2ccccc21 (configuration not stated),.,-7,.,.,.,.
CN=C1SC(CC(=O)Nc2ccc(N3CCOCC3)cc2)C(=O)N1C (configuration not stated),-2,13*,-12,1,15,3
